Measured values published in ChEMBL document CHEMBL4043205, “Picomolar inhibition of β-galactosidase (bovine liver) attributed to loop closure” (Bioorg Med Chem, 2017).
The source made the active and inactive calls. The calls are words filed in the database; no cut-off is given here.

What was measured:
[1] = target: T1, Beta-galactosidase (Bos taurus) (UniProt Q58D55); assay: Competitive inhibition of bovine liver beta-galactosidase using 4-nitrophenyl-beta-D-galactopyranoside substrate measured over 240 mins at 10 mins intervals by UV/Vis spectroscopy based Lineweaver-Burk plot
T1 sequence (whole entry): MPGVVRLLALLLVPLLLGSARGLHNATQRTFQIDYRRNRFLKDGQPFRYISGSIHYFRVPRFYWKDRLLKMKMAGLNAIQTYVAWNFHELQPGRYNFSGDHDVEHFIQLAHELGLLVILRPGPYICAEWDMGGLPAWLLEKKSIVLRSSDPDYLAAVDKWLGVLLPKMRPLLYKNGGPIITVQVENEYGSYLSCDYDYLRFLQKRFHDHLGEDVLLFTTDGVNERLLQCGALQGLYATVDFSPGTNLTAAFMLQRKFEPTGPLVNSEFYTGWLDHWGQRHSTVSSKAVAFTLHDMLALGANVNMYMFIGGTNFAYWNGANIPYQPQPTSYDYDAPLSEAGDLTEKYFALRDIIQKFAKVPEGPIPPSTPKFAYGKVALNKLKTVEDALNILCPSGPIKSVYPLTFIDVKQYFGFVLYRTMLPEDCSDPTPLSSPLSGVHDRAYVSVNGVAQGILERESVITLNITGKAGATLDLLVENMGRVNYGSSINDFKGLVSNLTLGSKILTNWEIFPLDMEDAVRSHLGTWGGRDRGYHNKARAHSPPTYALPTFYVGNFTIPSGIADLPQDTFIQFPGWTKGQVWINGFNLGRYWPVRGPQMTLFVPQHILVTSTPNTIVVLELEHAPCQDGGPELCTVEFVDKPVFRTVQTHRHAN

[2] = target: T1, Beta-galactosidase (Bos taurus); assay: Competitive inhibition of bovine liver beta-galactosidase using 4-nitrophenyl-beta-D-galactopyranoside substrate measured over 240 mins at 10 mins intervals by UV/Vis spectroscopy based Eddie-Hofstee plot
[3] = Inhibition of Aspergillus oryzae beta-galactosidase using 2-chloro-4-nitrophenyl b-dgalactopyranoside substrate
[4] = Inhibition of Aspergillus oryzae beta-galactosidase using 2-chloro-4-nitrophenyl b-dgalactopyranoside substrate relative to control
[5] = system: Aspergillus oryzae; assay: Inhibition of Aspergillus oryzae beta-galactosidase using 2-chloro-4-nitrophenyl b-dgalactopyranoside substrate by Eddie-Hofstee plot
[6] = target: T2, Beta-galactosidase (Bos taurus, UniProt Q58D55); assay: Inhibition of bovine liver beta-galactosidase pre-incubated for 30 mins with 4-nitrophenyl-beta-D-galactopyranoside substrate before enzyme addition measured over 45 mins at 27 secs intervals by UV/Vis based spectroscopy
T2 sequence (Q58D55 whole entry): T1 sequence (whole entry)
Method in brief: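 Bovine liver enzyme (stock aliquot thawed, diluted in 5 mM HEPES, kept on ice). Varied 4-nitrophenyl-β-D-galactopyranoside with fixed inhibitor, pH 7.50 HEPES, equilibrated 30 °C 30 min before enzyme; 405 nm read for 45 min. Initial rates via ε 13,300 M−1 cm−1, fitted Michaelis-Menten at ≥2 inhibitor levels; competitive Ki from K′m = Km(1+[I]/Ki); duplicates, Lineweaver-Burk check.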

[7] = system: Aspergillus oryzae; assay: Inhibition of Aspergillus oryzae beta-galactosidase using 2-chloro-4-nitrophenyl b-dgalactopyranoside substrate by Lineweaver-Burk plot
[8] = target: T2, Beta-galactosidase; assay: Inhibition of bovine liver beta-galactosidase using 4-nitrophenyl-beta-D-galactopyranoside substrate measured over 240 mins at 10 mins intervals by UV/Vis spectroscopy
Method in brief: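 Bovine liver enzyme in 5 mM HEPES pH 7.50; 4-nitrophenyl-β-D-galactopyranoside mixed with 11 inhibitor dilutions (stocks 0.005–200 μM), equilibrated 30 °C 30 min, then enzyme added. Absorbance at 405 nm followed 240 min; final reads converted to percent inhibition against buffer control, plotted versus log inhibitor concentration; duplicates.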

SMILES: CCCCCCCCCCCNC1=N[C@H](CO)[C@H](O)[C@H](O)[C@H]1O
- Inhibition mode (qualitative, Lineweaver-Burk) [1]: Active
- competitive inhibition (qualitative call) [2]: Active
- Ki [3]: 48.4 nM
- IC50 [4]: 33.5 nM
- inhibition activity (qualitative) [5]: Active
- Ki [6]: 0.24 nM
- inhibition activity [7]: Active
- IC50 [8]: 42.7 nM

SMILES: CO[C@@H]1[C@H](O)[C@@H](O)C(NCc2ccc(C)cc2)=N[C@@H]1CO
- Inhibition mode (qualitative, Lineweaver-Burk) [1]: Active
- competitive inhibition (qualitative call) [2]: Active
- Ki [3]: 1400 nM
- IC50 [4]: 40700 nM
- inhibition activity (qualitative) [5]: Active
- Ki [6]: 840 nM
- inhibition activity [7]: Active
- IC50 [8]: 9200 nM

SMILES: Cc1ccccc1C/N=C1\N[C@H](CO)[C@H](O)[C@H](O)[C@H]1O
- Inhibition mode (qualitative, Lineweaver-Burk) [1]: Active
- competitive inhibition (qualitative call) [2]: Active
- Ki [3]: 23.6 nM
- IC50 [4]: 623 nM
- inhibition activity (qualitative) [5]: Active
- Ki [6]: 0.2 nM
- inhibition activity [7]: Active
- IC50 [8]: 118 nM

SMILES: OC[C@H]1N/C(=N\CC2CCCCCC2)[C@H](O)[C@@H](O)[C@H]1O
- Inhibition mode (qualitative, Lineweaver-Burk) [1]: Active
- competitive inhibition (qualitative call) [2]: Active
- Ki [3]: 6.3 nM
- IC50 [4]: 36 nM
- inhibition activity (qualitative) [5]: Active
- Ki [6]: 0.16 nM
- inhibition activity [7]: Active
- IC50 [8]: 45.4 nM

SMILES: OC[C@H]1N/C(=N\CC2CC2)[C@H](O)[C@@H](O)[C@H]1O
- Inhibition mode (qualitative, Lineweaver-Burk) [1]: Active
- competitive inhibition (qualitative call) [2]: Active
- Ki [3]: 9.5 nM
- IC50 [4]: 36 nM
- inhibition activity (qualitative) [5]: Active
- Ki [6]: 0.39 nM
- inhibition activity [7]: Active
- IC50 [8]: > 1400 nM

SMILES: COc1ccc(C/N=C2\N[C@H](CO)[C@H](O)[C@H](O)[C@H]2O)cc1
- Inhibition mode (qualitative, Lineweaver-Burk) [1]: Active
- competitive inhibition (qualitative call) [2]: Active
- Ki [3]: 17.1 nM
- IC50 [4]: 150 nM
- inhibition activity (qualitative) [5]: Active
- Ki [6]: 0.12 nM
- inhibition activity [7]: Active
- IC50 [8]: 26.2 nM

SMILES: O=C1N[C@H](CO)[C@H](O)[C@H](O)[C@H]1O
- Inhibition mode (qualitative, Lineweaver-Burk) [1]: Active
- competitive inhibition (qualitative call) [2]: Active
- Ki [3]: 615 nM
- IC50 [4]: > 50000 nM
- inhibition activity (qualitative) [5]: Active
- Ki [6]: 2700 nM
- inhibition activity [7]: Active
- IC50 [8]: 8700 nM

SMILES: CCCCCCC/N=C1\N[C@H](CO)[C@H](O)[C@H](O)[C@H]1O
- Inhibition mode (qualitative, Lineweaver-Burk) [1]: Active
- competitive inhibition (qualitative call) [2]: Active
- Ki [3]: 10.8 nM
- IC50 [4]: 107 nM
- inhibition activity (qualitative) [5]: Active
- Ki [6]: 0.11 nM
- inhibition activity [7]: Active
- IC50 [8]: 24.1 nM

SMILES: OC[C@H]1N/C(=N\CC2CCCCC2)[C@H](O)[C@@H](O)[C@H]1O
- Inhibition mode (qualitative, Lineweaver-Burk) [1]: Active
- competitive inhibition (qualitative call) [2]: Active
- Ki [3]: 11.3 nM
- IC50 [4]: 22 nM
- inhibition activity (qualitative) [5]: Active
- Ki [6]: 0.08 nM
- inhibition activity [7]: Active
- IC50 [8]: 11.6 nM

SMILES: CC(C)(C)c1ccc(C/N=C2\N[C@H](CO)[C@H](O)[C@H](O)[C@H]2O)cc1
- Inhibition mode (qualitative, Lineweaver-Burk) [1]: Active
- competitive inhibition (qualitative call) [2]: Active
- Ki [3]: 20.6 nM
- IC50 [4]: 122 nM
- inhibition activity (qualitative) [5]: Active
- Ki [6]: 0.11 nM
- inhibition activity [7]: Active
- IC50 [8]: 412 nM

SMILES: Cc1ccc(C/N=C2\N[C@H](CO)[C@H](O)[C@H](O)[C@H]2O)cc1
- Inhibition mode (qualitative, Lineweaver-Burk) [1]: Active
- competitive inhibition (qualitative call) [2]: Active
- Ki [3]: 8 nM
- IC50 [4]: 36 nM
- inhibition activity (qualitative) [5]: Active
- Ki [6]: 0.07 nM
- inhibition activity [7]: Active
- IC50 [8]: 57.6 nM

SMILES: OC[C@H]1N/C(=N\Cc2ccc(F)cc2)[C@H](O)[C@@H](O)[C@H]1O
- Inhibition mode (qualitative, Lineweaver-Burk) [1]: Active
- competitive inhibition (qualitative call) [2]: Active
- Ki [3]: 10.1 nM
- IC50 [4]: 331 nM
- inhibition activity (qualitative) [5]: Active
- Ki [6]: 0.19 nM
- inhibition activity [7]: Active
- IC50 [8]: 9.1 nM

SMILES: OC[C@H]1N/C(=N\C2CC2)[C@H](O)[C@@H](O)[C@H]1O
- Inhibition mode (qualitative, Lineweaver-Burk) [1]: Active
- competitive inhibition (qualitative call) [2]: Active
- Ki [3]: 31.9 nM
- IC50 [4]: 369 nM
- inhibition activity (qualitative) [5]: Active
- Ki [6]: 0.32 nM
- inhibition activity [7]: Active
- IC50 [8]: > 1000 nM

SMILES: OC[C@H]1N/C(=N\Cc2ccc(C(F)(F)F)cc2)[C@H](O)[C@@H](O)[C@H]1O
- Inhibition mode (qualitative, Lineweaver-Burk) [1]: Active
- competitive inhibition (qualitative call) [2]: Active
- Ki [3]: 15.7 nM
- IC50 [4]: 122 nM
- inhibition activity (qualitative) [5]: Active
- Ki [6]: 0.16 nM
- inhibition activity [7]: Active
- IC50 [8]: 15.2 nM

SMILES: Cc1cccc(C/N=C2\N[C@H](CO)[C@H](O)[C@H](O)[C@H]2O)c1
- Inhibition mode (qualitative, Lineweaver-Burk) [1]: Active
- competitive inhibition (qualitative call) [2]: Active
- Ki [3]: 29.4 nM
- IC50 [4]: 131 nM
- inhibition activity (qualitative) [5]: Active
- Ki [6]: 0.11 nM
- inhibition activity [7]: Active
- IC50 [8]: 16.2 nM

SMILES: OC[C@H]1N/C(=N\C2CCCCC2)[C@H](O)[C@@H](O)[C@H]1O
- Inhibition mode (qualitative, Lineweaver-Burk) [1]: Active
- competitive inhibition (qualitative call) [2]: Active
- Ki [3]: 602 nM
- IC50 [4]: 4870 nM
- inhibition activity (qualitative) [5]: Active
- Ki [6]: 2.34 nM
- inhibition activity [7]: Active
- IC50 [8]: > 1000 nM

SMILES: OC[C@H]1N/C(=N\CCCc2ccccc2)[C@H](O)[C@@H](O)[C@H]1O
- Inhibition mode (qualitative, Lineweaver-Burk) [1]: Active
- competitive inhibition (qualitative call) [2]: Active
- Ki [3]: 8.6 nM
- IC50 [4]: 36 nM
- inhibition activity (qualitative) [5]: Active
- Ki [6]: 0.06 nM
- inhibition activity [7]: Active
- IC50 [8]: 41.3 nM

SMILES: CCCCC(CC)CNC1=N[C@H](CO)[C@H](O)[C@H](O)[C@H]1O (stereo partly drawn)
- Inhibition mode (qualitative, Lineweaver-Burk) [1]: Active
- competitive inhibition (qualitative call) [2]: Active
- Ki [3]: 7.8 nM
- IC50 [4]: 36 nM
- inhibition activity (qualitative) [5]: Active
- Ki [6]: 0.18 nM
- inhibition activity [7]: Active
- IC50 [8]: 21.6 nM

SMILES: OC[C@H]1N/C(=N\Cc2ccccc2F)[C@H](O)[C@@H](O)[C@H]1O
- Inhibition mode (qualitative, Lineweaver-Burk) [1]: Active
- competitive inhibition (qualitative call) [2]: Active
- Ki [3]: 16.1 nM
- IC50 [4]: 117 nM
- inhibition activity (qualitative) [5]: Active
- Ki [6]: 0.23 nM
- inhibition activity [7]: Active
- IC50 [8]: 43.1 nM

SMILES: CCC/N=C1\N[C@H](CO)[C@H](O)[C@H](O)[C@H]1O
- Inhibition mode (qualitative, Lineweaver-Burk) [1]: Active
- competitive inhibition (qualitative call) [2]: Active
- Ki [3]: 149 nM
- IC50 [4]: 226 nM
- inhibition activity (qualitative) [5]: Active
- Ki [6]: 0.32 nM
- inhibition activity [7]: Active
- IC50 [8]: 1030 nM

SMILES: OC[C@H]1N/C(=N\Cc2cccc(F)c2)[C@H](O)[C@@H](O)[C@H]1O
- Inhibition mode (qualitative, Lineweaver-Burk) [1]: Active
- competitive inhibition (qualitative call) [2]: Active
- Ki [3]: 20.3 nM
- IC50 [4]: 115 nM
- inhibition activity (qualitative) [5]: Active
- Ki [6]: 0.13 nM
- inhibition activity [7]: Active
- IC50 [8]: 9.4 nM
